PHOSPHO1 inh – PubChem AID 1565 | Phosphoethanolamine/phosphocholine phosphatase (Homo sapiens), Q8TCT1 | recombinant PHOSPHO1, absorbance phosphatase assay | inhibition, % at 13.3 µM | hit rate 1.1% among 290,000; in the data active = inhibition above about 60%
Target sequence (Q8TCT1 whole entry, looked up): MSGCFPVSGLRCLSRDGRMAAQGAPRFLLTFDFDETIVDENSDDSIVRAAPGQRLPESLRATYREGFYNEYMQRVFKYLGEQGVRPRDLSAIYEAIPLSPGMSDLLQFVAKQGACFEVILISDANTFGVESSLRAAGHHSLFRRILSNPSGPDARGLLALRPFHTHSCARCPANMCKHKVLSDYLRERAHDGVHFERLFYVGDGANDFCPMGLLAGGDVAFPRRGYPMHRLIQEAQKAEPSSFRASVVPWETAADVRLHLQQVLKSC
proCasp3 act – activators of human procaspase-3 D3A mutant, primary screen, biochemical, absorbance, PC-3 D3A mutant, single concentration; recombinant procaspase-3 D3A, Ac-DEVD-pNA absorbance 405 nm; activation, % at 8.5 µM; hit rate 0.11% among 330,000; AID 463141, 2010;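 active = activation above the mean of all tested compounds plus 3 SD, cut at about 21% in these data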
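Test system: Procaspase-3 D3A mutant; medium: Zinc-free HEPES/NaCl buffer with 0.01% Triton X-100 at pH 7.4; reagent: DEVD-pNA substrate; doses: one concentration, 8.5 µM nominal, 0.8% DMSO; times: 1 h preincubation plus 2 h reaction at 25 °C; signal: Epi-absorbance at 405 nm of released p-nitroaniline, 0 and 120 min; replicates: singlicate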
IDE inh – human IDE inhibitors in live cells, primary screen, fluorescence polarization, HEK cells, FAbetaB substrate; FAbetaB cleavage; inhibition, % at 5.59 µM; hit rate 0.41% among 320,000;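 active = percent inhibition above the average of all tested compounds plus 3 SD, set per screening campaign, cut at about 16% in these data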;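 also: IDE supplied by intact live HEK cells; FP after avidin binding of uncleaved biotin substrate so inhibition keeps polarization high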
IDE cell activ – human IDE activators in live cells, primary screen, fluorescence polarization, HEK cells, FAbeta-B substrate. Insulin-degrading enzyme (Homo sapiens), P14735. FAbeta-B cleavage; 0% vehicle, 100% cell-free pure enzyme wells. activation, % at 5.96 µM. hit rate 0.073% among 340,000;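 active = activation above the mean of all tested compounds plus 3 SD, set per screening campaign, cut at about 17% in these data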
UBC13 inh – UBC13 polyubiquitin chain formation inhibitors, primary screen, biochemical, TR-FRET, uHTS; Ubiquitin-conjugating enzyme E2 N (Homo sapiens), P61088; hit rate 0.47% among 330,000; inhibition, % at 20 µM; in the data active = inhibition above about 45%, passing the limit was not always enough; inconclusive = no clear call, values can overlap the other calls
Target sequence (P61088 whole entry, looked up): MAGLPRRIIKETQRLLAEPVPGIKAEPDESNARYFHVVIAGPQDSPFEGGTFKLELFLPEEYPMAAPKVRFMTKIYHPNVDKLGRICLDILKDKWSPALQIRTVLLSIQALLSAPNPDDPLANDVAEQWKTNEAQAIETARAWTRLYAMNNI
procasp7 counter – procaspase-7 activators, primary screen, counter-screen for procaspase-3 activator project, biochemical, absorbance, HTS, human. Caspase-7 (Homo sapiens), P55210. recombinant procaspase-7, Ac-DEVD-pNA absorbance 405 nm; D23A/D198A/D206A triple mutant, cannot self-cleave; scale: DMSO 0, 5 µM enzyme 100. activation, % at 8.5 µM. hit rate 0.093% among 330,000. AID 463210, 2010;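 active = percent activation above the screen-wide mean plus 3 SD, cut at about 25% in these data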
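signal = Epi-absorbance of released pNA at 405 nm, two timepoints | assay system = Uncleavable procaspase-7 mutant enzyme | reagent = Ac-DEVD-pNA substrate, 400 µM as added | times = 1 h enzyme–compound preincubation and 2 h substrate reaction, both 25 °C | benchmarks = low DMSO alone, high DMSO plus 5 µM PC-7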
Casp3 counter – CASP3 inhibitor validation, counterassay for project on UBE2N polyubiquitination blockers, biochemical, one dose; shares compounds with UBC13 inh; Recombinant caspase-3, Caspase-Glo 3/7 luminescence, 60 min; inhibition, % at 20 µM; hit rate 4% among 1,400; AID 488856, 2010;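 active = mean inhibition across replicates above about 26%, limit read from the data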
Target sequence (P42574 whole entry, looked up): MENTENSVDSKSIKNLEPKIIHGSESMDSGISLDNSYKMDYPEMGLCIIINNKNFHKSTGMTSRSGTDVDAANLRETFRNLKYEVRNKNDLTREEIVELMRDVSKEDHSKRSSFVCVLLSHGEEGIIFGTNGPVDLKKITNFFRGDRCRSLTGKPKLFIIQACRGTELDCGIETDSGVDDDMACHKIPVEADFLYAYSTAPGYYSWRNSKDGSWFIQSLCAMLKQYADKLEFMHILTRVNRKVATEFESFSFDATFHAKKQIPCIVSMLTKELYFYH
UBC13 confirm – UBC13 polyubiquitination inhibitors, single-point retest, confirmation, biochemical, TR-FRET, single concentration; inhibition, % at 10 µM; hit rate 68% among 1,400; shares compounds with UBC13 inh; in the data active = inhibition above about 45%; inconclusive = no clear call, values can overlap the other calls
Each line names hits and unclear results; the compound was inactive in the other large screens (follow-up assays come after a bar, where shown). Most compounds without a hit are left out; they make up all but 1.9% or so of the library.

c1ccc(Cc2noc(CN3CCN(CCOc4ccccc4)CC3)n2)cc1	none
c1cc2c(cc1C1CCCCC1)c1c3n2CCCNC3CCC1 (stereo unspecified)	UBC13 inh 64.4 | Casp3 counter inactive | UBC13 confirm 71.6
C#CCOCCOCCOCCNc1nc(N2CCN(C(=O)[C@H](C(C)C)n3cc(CCO)nn3)CC2)nc(N2CCN(C(=O)[C@H]([C@@H](C)CC)n3cc(CCC(=O)O)nn3)CC2)n1	none (no result: PHOSPHO1 inh, proCasp3 act, IDE inh, UBC13 inh, procasp7 counter)
NCCCn1c(C(=O)c2cc(Cl)c(N)c(Cl)c2)c2ccccc2[n+]1[O-]	UBC13 inh 97.0 (no result: PHOSPHO1 inh) | Casp3 counter inactive | UBC13 confirm 99.9
C#CCOCCOCCOCCNc1nc(N2CCOCC2)nc(N2CCN(C(=O)[C@H](Cc3cc4ccccc4[nH]3)n3cc([C@@H](N)CC(C)C)nn3)CC2)n1	none
CC(=O)NC(C)c1cc(Cl)c2ccccc2c1O (stereo unspecified)	UBC13 inh 63 (no result: PHOSPHO1 inh) | Casp3 counter inactive | UBC13 confirm 47
CCN(CC)c1ccc(C(=O)NNC(=O)CNC(=O)c2ccco2)cc1	none (no result: PHOSPHO1 inh, proCasp3 act, IDE inh, procasp7 counter)
CCCN(C(=O)CSCC(=O)Nc1cccc(C)c1)c1c(N)n(Cc2ccccc2)c(=O)[nH]c1=O	none
COc1ccc(Cl)cc1C(=O)OCC(=O)NCCNC(=O)COC(=O)c1cc(Cl)ccc1OC	none
O=C(CCC(=O)N1CCOc2ccc(Cl)cc21)NCCCN1CCC(Cc2ccccc2)CC1	UBC13 inh 92 | Casp3 counter inactive | UBC13 confirm 92
CC[C@@H](C)[C@@H]1CN([C@@H](CN2CCC[C@H]2CN2C(N)=NC[C@H]2C(C)C)C(C)C)C(=N)N1CCc1ccc(Cl)c(Cl)c1	UBC13 inh 75 (no result: PHOSPHO1 inh) | Casp3 counter inactive | UBC13 confirm 61
S=c1[nH]c2ccccc2n1CCc1ccncc1	none (no result: PHOSPHO1 inh, proCasp3 act, IDE inh, UBC13 inh, procasp7 counter)
CC(C)N1CCc2c(sc(NC(=O)c3ccc4ccccc4c3)c2C(N)=O)C1	none
O=c1c(Cl)c(NCCCO)cnn1-c1nc2ccccc2[nH]1	UBC13 inh 91 | Casp3 counter 93 | UBC13 confirm 110
O=C(CCCCn1c(=O)c2ccccc2n(Cc2ccccc2F)c1=O)NC1CCN(Cc2ccccc2)CC1	UBC13 inh 100 | Casp3 counter inactive | UBC13 confirm 107
CCC(=O)NC(c1cc(Cl)c2ccccc2c1O)C(C)C (stereo unspecified)	UBC13 inh 71 (no result: PHOSPHO1 inh) | Casp3 counter inactive | UBC13 confirm 56
CCC(C(=O)NC1CCCC1)N(C(=O)c1snc(C(N)=O)c1N)c1ccc(OC)c(OC)c1 (stereo unspecified)	none
Cc1ccc(-c2nnc3c(C(F)(F)F)nc4ccccc4n23)cc1	UBC13 inh 52 | Casp3 counter inactive | UBC13 confirm inconclusive
COc1ccc(OC)c(N(CC(=O)Nc2ccc3c(c2)OCO3)S(=O)(=O)c2ccccc2)c1	none
COc1ccc2nc3oc(C(=O)NC4CCN(Cc5ccccc5)CC4)cc3cc2c1	UBC13 inh 58.5 | Casp3 counter inactive | UBC13 confirm inactive
O=C(Nc1cccc2nsnc12)c1ccc(-c2cccc(Cl)c2)o1	UBC13 inh 49 | Casp3 counter 32 | UBC13 confirm inactive
COC(=O)CSc1ncnc2c1cnn2Cc1ccccc1	none
CCOC(=O)CCN(C(=O)Nc1ccccc1)C1CCCCC1	none (no result: PHOSPHO1 inh, proCasp3 act, IDE inh, UBC13 inh, procasp7 counter)
CC(C)(C)c1nnc2sc(SCC(=O)c3ccccc3)nn2c1=O	none
CCOc1ccc(NC(=O)NNC(=O)c2ccc3ccccc3c2O)cc1	UBC13 inh 49.0 | Casp3 counter inactive | UBC13 confirm inactive
Oc1ccc(-c2nc3ccccc3nc2-c2ccccc2)cc1	none
COc1ccc(NC(=O)COC(=O)CNC(=O)c2cccs2)cc1Cl	none (no result: PHOSPHO1 inh)
CCCN1CCC(NC(=O)Cc2ccccc2C)CC1	none (no result: PHOSPHO1 inh)
CCCCC(=O)Nc1ccc2c3c(cccc13)C(=O)N2CC	UBC13 inh 60 | Casp3 counter inactive | UBC13 confirm 66
CCc1ccc(O)c(CNCCNCc2cc(CC)ccc2O)c1	UBC13 inh 64 (no result: PHOSPHO1 inh) | Casp3 counter inactive | UBC13 confirm inactive
CCCOc1cc(N)ccc1C(=O)OCCN(CC)CC	none (no result: PHOSPHO1 inh)
O=C(NCCCN1CCOCC1)c1ccc2c(=O)n(Cc3cccc(Br)c3)c(=S)[nH]c2c1	UBC13 inh 48.6 | Casp3 counter inactive | UBC13 confirm 59.8

Source: PubChem BioAssay (several laboratories)
